This is a sample that favours compounds with a hit; in the whole collection about 6.7% have one here.
PREPL inhibitor: human PREPL enzyme inhibition; Q4J6C6; recombinant PREPL, fluorescence polarization activity-based probe; inhibition, % at 5.96 µM; hit rate 0.68% among 320,000; AID 2751; in the data active = inhibition above about 43%;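 note: 0% = enzyme with DMSO and 100% = wells lacking enzyme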
Target sequence (Q4J6C6 whole entry, looked up): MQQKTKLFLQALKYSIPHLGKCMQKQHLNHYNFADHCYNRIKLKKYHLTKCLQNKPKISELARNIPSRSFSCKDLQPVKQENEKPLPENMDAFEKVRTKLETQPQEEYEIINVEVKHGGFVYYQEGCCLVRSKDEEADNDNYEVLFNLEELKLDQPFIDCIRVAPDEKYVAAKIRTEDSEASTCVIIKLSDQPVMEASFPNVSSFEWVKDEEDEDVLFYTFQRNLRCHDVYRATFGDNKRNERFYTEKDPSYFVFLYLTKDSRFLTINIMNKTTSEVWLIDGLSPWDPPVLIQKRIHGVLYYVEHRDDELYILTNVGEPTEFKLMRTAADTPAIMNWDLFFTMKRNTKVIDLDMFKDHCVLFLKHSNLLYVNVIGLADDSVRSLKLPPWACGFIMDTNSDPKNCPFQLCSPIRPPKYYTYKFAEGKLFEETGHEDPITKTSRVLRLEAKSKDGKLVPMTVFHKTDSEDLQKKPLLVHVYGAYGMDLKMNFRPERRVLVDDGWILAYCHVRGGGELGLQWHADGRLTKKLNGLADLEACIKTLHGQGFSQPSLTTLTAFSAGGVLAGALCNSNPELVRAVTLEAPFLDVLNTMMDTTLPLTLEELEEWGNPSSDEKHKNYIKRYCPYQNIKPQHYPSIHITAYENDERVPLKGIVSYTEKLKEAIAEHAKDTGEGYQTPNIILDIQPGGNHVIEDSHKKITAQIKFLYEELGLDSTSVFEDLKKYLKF
Beta cell apopt: blocks beta cell apoptosis. hit rate 0.8% among 300,000. AID 435005. INS-1E cytokine-induced death, ATP luminescence, 48 h; percent of positive-control rescue, neutral wells zero. protection from apoptosis, % (test concentration not listed);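 active = Every replicate reaches about 75%, or at least half do and their mean reaches it too, limit read from the data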;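 note: 0% = cytokine-treated negative control wells and 100% = positive control rescue; higher means more ATP so stronger rescue from cytokine killing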
T cruzi inh: T. cruzi replication inhibition | hit rate 1.4% among 300,000 | inhibition, % (test concentration not listed) | AID 1885 | T. cruzi beta-gal in NIH3T3, luminescence, 90 h;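 active = mean inhibition across valid replicates above about 55%, limit read from the data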;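 note: signal also drops with host cell toxicity which is not excluded here; 0% = plate median of DMSO wells and 100% = zero luminescence signal; higher percent means less beta-gal luminescence so fewer parasites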
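Read-out: Parasite load inhibition, % | Test system: Mouse NIH/3T3 fibroblasts infected with β-gal-expressing T. cruzi Tulahuen C4 | Amount: 5,000 cells/well | Medium: DMEM, 2% fetal bovine serum | Signal: GalScreen β-gal luminescence, detergent lysis, 60 min | Timing: 3 h attach, ≥90 h co-culture | Also added: Tulahuen C4 trypomastigotes, 5000/well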
CHOP inh: blocks CHOP induction under ER stress | CHO-K1 CHOP-promoter luciferase, tunicamycin-induced, 15-18 h | inhibition, % at 10 µM | hit rate 3.8% among 220,000 | AID 2732;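 active = compounds that reduced the stress-induced luciferase reporter signal by more than about 70% of percent inhibition, limit read from the data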;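 note: 0% = tunicamycin plus vehicle and 100% = wells without tunicamycin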
NR3A LBD binder: NR3A (human) ligand-binding domain modulation; NR3A LBD differential scanning fluorimetry, Tm shift; 0% = protein alone, 100% = glycine-bound protein; AID 1259313; hit rate 2.5% among 340,000; Tm shift relative to glycine control, % at 25 µM;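 active = melting temperature shift of at least 10% of the positive control shift, at one fixed dose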
CSC inhib: cancer stem cell inhibition | cancer stem cell-like cells viability, luminescence | inhibition, % at 7.5 µM | hit rate 1.1% among 300,000 | AID 2717; in the data active = inhibition above about 75%; tested in HMLE shEcad cells
An asterisk follows results filed as active.

Results for Cc1cccn2c(=O)c3cc(S(=O)(=O)c4ccccc4)c(=N)n(CC4CCCO4)c3nc12 (centres undefined) ?
PREPL inhibitor: 1; Beta cell apopt: 7; T cruzi inh: 18; CHOP inh: 16; NR3A LBD binder: 5; CSC inhib: 7

How did CC(CC12CC3CC(CC(C3)C1)C2)NCc1ccccc1O (centres undefined) do in these assays?
PREPL inhibitor: -1; Beta cell apopt: 18; T cruzi inh: 29; NR3A LBD binder: 2; CSC inhib: 38

Results for O=C(C=Cc1cccs1)c1ccccc1 ?
NR3A LBD binder: 4

What do the screens show for `COc1ccc(C)cc1NC(=O)CN1CCN(CC(=O)Nc2ccccc2F)CC1`?
PREPL inhibitor: 17; Beta cell apopt: 12; T cruzi inh: -1; CHOP inh: 79*; NR3A LBD binder: -1; CSC inhib: 17

What do the screens show for `COc1coc(C(O)C[N+](=O)[O-])cc1=O` (centres undefined)?
PREPL inhibitor: -3; Beta cell apopt: -14; T cruzi inh: -17; CHOP inh: -13; NR3A LBD binder: 0; CSC inhib: -14

How did CSc1ccccc1OCc1cc(C(=O)N(C)CC2COCCO2)no1 (centres undefined) do in these assays?
PREPL inhibitor: 5; Beta cell apopt: -5; T cruzi inh: 1; NR3A LBD binder: 13*; CSC inhib: 4

How did Cc1ccc(N2C(=O)N(CC(=O)Nc3ccc(F)c(F)c3)C(=O)C2C)cc1 (centres undefined) do in these assays?
PREPL inhibitor: 0; Beta cell apopt: -4; T cruzi inh: -11; NR3A LBD binder: -5; CSC inhib: -4

How did CC(C)(C)CC(C)(C)NC(=O)Nc1cccc([N+](=O)[O-])c1 do in these assays?
PREPL inhibitor: 15; Beta cell apopt: 16; T cruzi inh: 33; CHOP inh: 80*; NR3A LBD binder: -2; CSC inhib: -1

Results for Cc1cccc(-n2c(O)c(C=NCCCN3CCOCC3)c3ccccc3c2=O)c1 ?
PREPL inhibitor: -3; Beta cell apopt: -5; T cruzi inh: -6; CHOP inh: 11; NR3A LBD binder: 3; CSC inhib: 1

Results for CC(=O)c1cccc(NC(=S)NC2CCCCCCC2)c1 ?
Beta cell apopt: 7; NR3A LBD binder: -6; CSC inhib: -14

How did CC(C)(C)c1nc2ccccc2c2nnc(SCC(=O)Nc3nccs3)n12 do in these assays?
PREPL inhibitor: 2; T cruzi inh: -12; CHOP inh: 78*

How did CN(C)c1ccc(N=Nc2cccc(F)c2)cc1 do in these assays?
PREPL inhibitor: 7; Beta cell apopt: 6; NR3A LBD binder: 1; CSC inhib: 14

How did CC1(C)CC(=O)C2=C(C1)N(Cc1ccco1)C(=O)C2(O)C(F)(F)F (centres undefined) do in these assays?
PREPL inhibitor: 3; Beta cell apopt: 2; T cruzi inh: 37; CHOP inh: 14; NR3A LBD binder: 68*; CSC inhib: -13

Results for Cc1cnc(=O)[nH]c1SCc1cccc([N+](=O)[O-])c1 ?
PREPL inhibitor: 19; Beta cell apopt: -3; T cruzi inh: -22; NR3A LBD binder: 0; CSC inhib: 10

Results for Cc1cc(C)cc(OCC(=O)Nc2ccc3c4c(cccc24)CC3)c1 ?
PREPL inhibitor: 1; Beta cell apopt: 5; T cruzi inh: -15; CHOP inh: 65; NR3A LBD binder: 1; CSC inhib: -3

How did Cc1cc(O)c(C(C)C)cc1NC(=O)Nc1ccc([N+](=O)[O-])cc1 do in these assays?
NR3A LBD binder: -3

Results for COc1ccc2c(c1OC)C(=O)OC2Nc1nc(-c2cccc([N+](=O)[O-])c2)cs1 (centres undefined) ?
PREPL inhibitor: 10; Beta cell apopt: -9; T cruzi inh: 1; CHOP inh: -5; NR3A LBD binder: -2; CSC inhib: -27

Results for CCOc1ccc(NC(=O)Cn2nnc(-c3ccccc3NC(=O)CC)n2)cc1 ?
PREPL inhibitor: 9; Beta cell apopt: 1; T cruzi inh: 1; CHOP inh: -6; NR3A LBD binder: -7; CSC inhib: 12

Results for Cc1cc(C)c(S(=O)(=O)c2ccc(F)cc2C)c(Cl)n1 ?
PREPL inhibitor: -2; Beta cell apopt: -4; T cruzi inh: 55*; NR3A LBD binder: 2; CSC inhib: -3

How did CCOc1ccccc1OCCOc1ccccc1OC(C)C do in these assays?
PREPL inhibitor: 4; T cruzi inh: 7; CHOP inh: 70; NR3A LBD binder: -10; CSC inhib: -8

Results for O=C1/C(=C/c2ccccc2)NC(=S)N1C(c1ccccc1)c1ccccc1 ?
PREPL inhibitor: 10; Beta cell apopt: 1; T cruzi inh: 10; CHOP inh: 89*; NR3A LBD binder: -8; CSC inhib: 65

What do the screens show for `O=C(Nc1ccc(Cl)cc1)N(CCCN1CCOCC1)Cc1cccs1`?
PREPL inhibitor: -8; Beta cell apopt: -9; T cruzi inh: -5; CHOP inh: 29; NR3A LBD binder: -2; CSC inhib: -7

Results for O=C(O)CN1C(=O)/C(=C\c2cc([N+](=O)[O-])ccc2OCc2ccccc2Cl)SC1=S ?
PREPL inhibitor: 0; Beta cell apopt: 10; T cruzi inh: 3; NR3A LBD binder: -5; CSC inhib: 2

How did CCOc1cc(/C=N/NC(=O)c2ccncc2)ccc1OC(=O)c1ccc([N+](=O)[O-])cc1 do in these assays?
PREPL inhibitor: 28; Beta cell apopt: 2; T cruzi inh: -5; CHOP inh: 81*; NR3A LBD binder: -1; CSC inhib: 2

How did O=C(NCCOc1ccccc1)c1cc(C(=O)NCCOc2ccccc2)cc([N+](=O)[O-])c1 do in these assays?
PREPL inhibitor: 16; Beta cell apopt: 3; T cruzi inh: 68*; CHOP inh: 40; NR3A LBD binder: -13; CSC inhib: 13

What do the screens show for `O=C(CCCN1C(=O)/C(=C/c2ccccc2Cl)SC1=S)NNC(=O)c1ccc(Cl)cc1`?
PREPL inhibitor: -15; Beta cell apopt: -14; T cruzi inh: -2; CHOP inh: 93*; NR3A LBD binder: 0; CSC inhib: 14

What do the screens show for `Nc1nn2c(-c3ccccc3)cc(=O)[nH]c2c1N=Nc1ccc(Br)cc1`?
CHOP inh: 69; NR3A LBD binder: 25*

What do the screens show for `COc1ccccc1C(=O)Nc1nc2ccccc2s1`?
PREPL inhibitor: -2; Beta cell apopt: 46; T cruzi inh: -10; NR3A LBD binder: -2; CSC inhib: 105*

What do the screens show for `CCNc1nc(NC(C)(C)C)nc(N(CC)n2cnnc2)n1`?
PREPL inhibitor: 9; Beta cell apopt: 1; T cruzi inh: 15; CHOP inh: 33; NR3A LBD binder: 1; CSC inhib: -11

What do the screens show for `Cc1ccc(NC(=O)C(=O)NCCOc2ccc(Cl)cc2)c(C)c1`?
PREPL inhibitor: -9; T cruzi inh: -14; CHOP inh: 33; NR3A LBD binder: 3

Assay outcomes as filed in PubChem.
